# High-throughput results as filed in PubChem BioAssay.
# Rows were chosen to be rich in hits. Some 3.7% of all compounds tested hit in one or more screens of this group.
# KCNK9 inh = human KCNK9 channel inhibition; actives 1.2% (n = 310,000); Q9NPC2; HEK293 KCNK9, FluxOR thallium flux fluorescence; stronger effect = lower value; B-score at 10 µM;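 active = ratio B-score over 3 SD below the library mean, with starting fluorescence within 5 SD of its mean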;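 also: negative B-score means less thallium flux so channel inhibition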
# hERG protect = hERG (human) protection from proarrhythmic block. Q12809. CHO-hERG, FluxOR thallium flux, dofetilide IC70 present. activation (rescue from dofetilide block), less the hit threshold, % at 10 µM. actives 0.51% (n = 310,000). AID 1511;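 active = activation above the mean of controls blocked by dofetilide plus 5 SD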;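 also: thallium influx through hERG after potassium depolarization seen as dye fluorescence rise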
# Kir21 inh = Kir2.1 (mouse) channel inhibition. P35561. AID 1672. HEK293-Kir2.1, FluxOR thallium flux fluorescence; stronger effect = lower value. actives 0.85% (n = 310,000). B-score at 10 µM;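 active = fluorescence ratio B-score at or below minus 3 SD of library scores, with starting-brightness B-score within 2 SD, cut at about -4.2 in these data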;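 also: channel flux triggered by added potassium and thallium sulfate stimulus; B-score of peak minus minimum fluorescence over baseline after thallium stimulus; more negative B-score means stronger Kir2.1 block with less thallium influx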
# KCNQ1 act = potentiates or activates the human KCNQ1 potassium channel; P51787; B-score at 10 µM; CHO-K1 KCNQ1, thallium flux FluxOR fluorescence; stronger effect = higher value; actives 0.35% (n = 310,000);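 active = fluorescence ratio B-score, a plate-corrected score, at least three library SD, with initial intensity B-score within 5 SD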
# Target sequence (P51787 whole entry, looked up): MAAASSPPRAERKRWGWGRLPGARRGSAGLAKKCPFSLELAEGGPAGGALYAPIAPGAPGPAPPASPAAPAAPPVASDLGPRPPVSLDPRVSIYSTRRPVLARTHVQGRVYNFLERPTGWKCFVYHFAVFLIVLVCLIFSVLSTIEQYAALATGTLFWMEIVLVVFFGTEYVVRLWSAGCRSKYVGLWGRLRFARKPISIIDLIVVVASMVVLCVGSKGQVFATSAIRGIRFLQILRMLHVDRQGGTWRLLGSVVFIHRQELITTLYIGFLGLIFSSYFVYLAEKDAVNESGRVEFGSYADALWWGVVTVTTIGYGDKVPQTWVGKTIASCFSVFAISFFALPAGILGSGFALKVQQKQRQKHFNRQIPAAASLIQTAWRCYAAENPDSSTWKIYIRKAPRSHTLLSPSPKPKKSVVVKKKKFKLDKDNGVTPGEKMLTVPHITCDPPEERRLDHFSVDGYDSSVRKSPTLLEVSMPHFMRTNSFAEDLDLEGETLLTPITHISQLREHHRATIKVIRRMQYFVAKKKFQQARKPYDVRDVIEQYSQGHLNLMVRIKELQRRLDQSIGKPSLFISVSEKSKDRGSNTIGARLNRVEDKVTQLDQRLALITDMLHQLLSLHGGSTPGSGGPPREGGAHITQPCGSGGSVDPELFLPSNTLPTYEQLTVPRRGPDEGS
#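 Medium – assay buffer, equal DMSO in all wells · Material – CHO-K1 cell line with stable KCNQ1 potassium channel expression · Signal – kinetic FluxOR thallium fluorescence, 10-s 1-Hz baseline, 110-s post-stimulus read · Compound – single concentration per compound, DMSO matched to controls · Schedule – 37 °C overnight plating, 90-min dark dye load, 20-min compound pretreatment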
# KCNQ1 inh = inhibitors of human KCNQ1 potassium channel; P51787; CHO-K1 KCNQ1, FluxOR thallium flux fluorescence; stronger effect = higher value; B-score at 10 µM; actives 1.3% (n = 310,000); AID 2642;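 active = compounds whose thallium flux B-score, printed positive for inhibition, exceeds three library SD while starting fluorescence stays within three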;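 also: channel opened by potassium depolarization with thallium stimulus after 20 min compound exposure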
# KCNK3 block = human KCNK3 channel inhibition, primary screen; O14649; CHO-KCNK3 thallium flux, FluxOR fluorescence; stronger effect = lower value; B-score at 10 µM; actives 0.84% (n = 340,000);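 active = B-score under library mean minus 4 SD, starting fluorescence ratio at most library mean plus 5 SD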;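 also: more negative B-score means stronger inhibition of thallium flux through KCNK3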
# Numbers without * were called inactive; i = inactive; nt = no result shown.
SMILES,KCNK9 inh,hERG protect,Kir21 inh,KCNQ1 act,KCNQ1 inh,KCNK3 block
CCCCC(C(=O)NC(C)(C)C)N(Cc1ccccc1Cl)C(=O)c1snc(C(N)=O)c1N (stereo unspecified),i,-16,0.09,i,6*,i
O=C(N/N=C/c1ccc2ncccc2c1)c1ccco1,i,-9,-0.11,i,6*,i
CCN(CC)c1ccc2cc(S(=O)(=O)c3ccc(Cl)cc3)c(=O)oc2c1,i,-8,-1.6,i,10*,i
C/C(=N\NC(=O)c1cc2ccccc2cc1O)c1cc2ccccc2o1,i,55*,0.59,138*,i,i
CCN(Cc1ccccc1)C1CCN(Cc2ccc(SC)cc2)CC1,i,-9,-4.6*,i,i,i
CCOC(=O)Cn1cnc2scc(-c3ccccc3)c2c1=O,i,-4,-0.73,i,i,i
COc1ccc(Cl)cc1NCCC(O)c1ccc(F)cc1 (stereo unspecified),i,-9,-4.8*,i,i,i
CC(C)(C)c1ccc(C(=O)N2CCN(C(=O)c3cccs3)CC2)cc1,nt,nt,nt,nt,nt,i
COc1cc2c(cc1NC(=S)Nc1cccc(C(F)(F)F)c1)oc1ccccc12,i,-21,1.2,i,7*,i
Cc1cc(OCC(=O)NCC(c2cccs2)N2CCOCC2)ccc1C(C)C (stereo unspecified),i,-15,-1.9,i,i,i
C=CCN(CC=C)C(=S)NC(=O)/C=C/c1ccc(OC)cc1,i,12*,1.6,i,i,i
COc1ccc(CCC(=O)N2CCN(C(=O)c3ccccc3)CC2)cc1,i,-2,0.89,i,i,i
Cc1ccc(C)c(NC(=O)C(=O)NCC2CCCN2S(=O)(=O)c2cccs2)c1 (stereo unspecified),-7.2*,-17,-0.07,i,i,i
N#Cc1ccccc1OCC(=O)N(Cc1nnc(-c2ccccc2Cl)o1)C1CC1,i,-15,-1.1,i,i,i
OCCN1CCN(CCCN2c3ccccc3Sc3ccc(C(F)(F)F)cc32)CC1,i,-22,-7.1*,i,i,i
CCOC(=O)/C=C/C(=O)Nc1cccc([N+](=O)[O-])c1,i,-11,-6.2*,i,i,i
Cc1ccc(CNCCC2=CCCCC2)cc1,i,-15,-6.9*,i,i,i
COCCNC(=O)C(c1cccc(OC)c1)N(Cc1cccs1)C(=O)Cn1nnc2ccccc21 (stereo unspecified),i,-8,-0.29,i,i,i
O=[N+]([O-])c1ccc(Sc2cc[n+]([O-])c3ccccc23)c([N+](=O)[O-])c1,i,-9,-0.34,i,i,i
O=C(Nc1cccc2cccnc12)c1ccc(Cl)cc1Cl,i,-2,0.06,i,i,i
Cc1ccc(/C=N/NC(=O)CSc2nc3ccccc3n2Cc2ccccc2)o1,i,-12,-0.02,i,i,i
CCOc1ccccc1N1CCN(C2=C(NS(=O)(=O)c3cccs3)C(=O)c3ccccc3C2=O)CC1,-6.6*,-8,1.5,i,i,i
C=CCNC(=S)NNC(=O)c1ccc([N+](=O)[O-])cc1,i,0,-0.56,i,i,i
CC(=O)N(Cc1ccccc1)C(CC(=O)NCc1ccccc1)C(=O)O (stereo unspecified),nt,nt,nt,nt,nt,i
Cc1ccc(S(=O)(=O)N(C)C)cc1NC(=O)COC(=O)c1ccc2c(c1)NC(=O)CS2,i,-13,-0.09,i,i,i
SMILES,KCNK9 inh,hERG protect,Kir21 inh,KCNQ1 act,KCNQ1 inh,KCNK3 block
CC(C)Cc1nc(N2CCC(C(N)=O)CC2)c2nnn(Cc3ccccc3)c2n1,i,-12,-0.02,i,i,i
COc1ccc(CCNC(=O)CC2SC(=NCc3ccccc3OC)NC2=O)cc1 (stereo unspecified),i,4.9*,0.72,i,i,i
CCOc1cc(CNCCO)cc(Br)c1OCc1ccc(Cl)cc1Cl,-7.8*,-17,-13*,i,i,i
O=S(Cc1ccc(Br)cc1)Cc1nnc(SCc2c(F)cccc2Cl)n1-c1ccccc1 (stereo unspecified),i,-17,-0.4,i,i,i
CCN(CC)CCNC(=O)c1cc(Br)c(N)cc1OC,nt,nt,nt,nt,nt,i
C[C@@H]1CC=C[C@H]2[C@H]1C(=O)N(Cc1ccccc1)[C@H]2c1ccc(F)c(Br)c1,-19*,-26,-3,i,10*,nt
O=C(NC(=S)N1CCN(c2ccccc2)CC1)c1ccccc1,i,10*,-0.72,20*,i,i
COC(=O)CNC(c1ccccc1)c1cc(Br)ccc1NS(=O)(=O)c1ccc(C)cc1 (stereo unspecified),-7.4*,-13,1.3,i,i,i
CCCc1[nH]nc2c1C(c1cccc(OC(=O)c3ccco3)c1)C(C#N)=C(N)O2 (stereo unspecified),i,4.6*,0.21,i,i,i
COc1ccc(C2(CO)OC(CO)C(O)C2O)cc1 (stereo unspecified),nt,nt,nt,nt,nt,i
CC(NC(=O)C(C)N1CCN(S(=O)(=O)c2ccccc2)CC1)c1ccccc1 (stereo unspecified),nt,nt,nt,nt,nt,i
CC(C)Oc1ccc(C(=O)Nc2cccc3cccnc23)cc1,-6.8*,-4,-1.2,i,i,i
CN(C)CCCN(C(=O)c1ccc([N+](=O)[O-])s1)c1nc2cc3c(cc2s1)OCCO3,i,-17,0.25,i,i,i
CC(C)c1ccc(NC(=O)COC(=O)c2cc(=O)[nH]c3ccccc23)cc1,nt,nt,nt,nt,nt,i
Nc1cc(C(=O)c2cccs2)ccc1Cl,-6.8*,-4,-0.01,i,i,i
Cc1noc(C)c1CSCC(=O)N(C)CC(=O)Nc1ccccc1C(F)(F)F,nt,nt,nt,nt,nt,i
COc1ccc(OC)c(C(c2nnnn2C2CCCC2)N2CCN(c3ccccc3F)CC2)c1 (stereo unspecified),-8.9*,-7,0.38,i,i,i
Cc1cc(C(=O)NCc2cc(F)cc3c2OCOC3)nn1C,i,-8,1.2,i,i,i
O=C(NCc1cccs1)C1CCCN1C(=O)Nc1ccc(F)cc1 (stereo unspecified),i,-10,2.2,i,i,i
CC(NCCN(C)C)C1CCC2C3CCc4cc(O)ccc4C3CCC12C (stereo unspecified),nt,nt,nt,nt,nt,i
COc1ccc(CC(=O)Nc2cccc(-c3csc(C)n3)c2)cc1,i,-2,0.56,i,i,i
